Data as given in ChEMBL document CHEMBL4513216, “Probing the Open Global Health Chemical Diversity Library for Multistage-Active Starting Points for Next-Generation Antimalarials” (ACS Infect Dis, 2020).

Assay: Toxicity liver stage against HepG2, at 10uM
Format: cell-based
Set-up: test concentration 10 uM, cell line HepG2-A16-CD81EGFP
Conditions: human, HepG2-A16-CD81EGFP cells; read-out: INHIBITION
How it was run: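 Uninfected HepG2-A16-CD81EGFP cells, 3 × 10^3 per well, 1536-well, plated on prespotted compound at 10 μM final, parasite-free screening media added to match infected plates; puromycin 10 μM positive, DMSO 0.5% negative; run in parallel with 48 h PbLuc assay at 37 °C, 5% CO2; viability by CellTiter-Glo luminescence, normalized to controls.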

CC(C)c1noc(CCC(=O)NCC2CCOC2)n1 (stereo not drawn)
cytotoxicity at 10 µM: 4.57%

Cc1ccc(CCCC(=O)N2CCC(CS(N)(=O)=O)CC2)s1
cytotoxicity at 10 µM: 15.6%

COc1cc(N2CCN(CC3CC3)c3nc(C)ccc3C2)ncn1
cytotoxicity at 10 µM: -101%

Cn1cc(C(=O)Nc2cccc(-c3ccc4c(c3)CCO4)n2)ccc1=O
cytotoxicity at 10 µM: 3.72%

O=C(O)C(c1ccc2c(c1)OCCO2)N1CCCCCC1 (stereo not drawn)
cytotoxicity at 10 µM: -3.26%

CCCOC1CCCN(C(=O)c2[nH]nc(C)c2Br)C1 (stereo not drawn)
cytotoxicity at 10 µM: 0.595%

Cc1cccc(C(=O)N2C[C@@H]3CCN(C(C)C)C[C@@H]3C2)c1
cytotoxicity at 10 µM: -2.16%

CNC(=O)C(C)(C)N1CCC[C@H]1C(=O)NCCN1CCCC1
cytotoxicity at 10 µM: -2.3%

Cc1ccc(CCNC(=O)CC2COCCN2S(=O)(=O)N(C)C)s1 (stereo not drawn)
cytotoxicity at 10 µM: 1.69%

CC(C)(C(=O)NCC1CCN(Cc2cccnc2)C1)c1ccccc1 (stereo not drawn)
cytotoxicity at 10 µM: -1.66%

Cc1cccc2cc(CN3CCC(N4CCOCC4)CC3)c(=O)[nH]c12
cytotoxicity at 10 µM: -12%

CN(CCCO)c1nc(-c2ccc(C(N)=O)cc2)nc2c1CCNC2
cytotoxicity at 10 µM: -2.86%

CC(C)NC(=O)C1CN(C(=O)c2ccc(F)cc2)CC12CCOCC2 (stereo not drawn)
cytotoxicity at 10 µM: 1.08%

O=C(NCCNc1cnccn1)N1CCCC1
cytotoxicity at 10 µM: 3.92%

Fc1ccc(-c2n[nH]cc2CNCCn2cccn2)cc1
cytotoxicity at 10 µM: 8.1%

Cc1ccc(S(=O)(=O)NC(=O)CCc2ccccc2)cc1N(C)C
cytotoxicity at 10 µM: -0.31%

CCS(=O)(=O)NC[C@]12COC[C@H]1CN(CCc1ccccc1)C2
cytotoxicity at 10 µM: 6.07%

O=C(COC1CCCC1)N1C[C@@H]2COC[C@]2(COc2cccnc2)C1
cytotoxicity at 10 µM: -99.4%

COCCN(CCOC)C(=O)c1cccc(Cn2nc(C)cc2C)c1
cytotoxicity at 10 µM: -8.22%

O=C(Cn1c(=O)oc2ccccc21)N1Cc2cnn(CCO)c2C1
cytotoxicity at 10 µM: 0.154%

CC(CO)NC(=O)Nc1ccc(CC#N)cc1 (stereo not drawn)
cytotoxicity at 10 µM: -3.39%

CCOc1cc2c(cc1CN1CCC3(CCCNC3=O)C1)CCC2 (stereo not drawn)
cytotoxicity at 10 µM: 14.9%

COc1ccc2c(c1)CN(CC(=O)NC1CCCC1)CC2
cytotoxicity at 10 µM: -1.77%

Clc1cccnc1N1CCC(C2CCN(Cc3cccnc3)CC2)C1 (stereo not drawn)
cytotoxicity at 10 µM: 2.92%

COCc1nc(C(=O)N2CCN(Cc3cc(C)on3)CC2)cs1
cytotoxicity at 10 µM: -15%

Nc1cc(CCC2CN(Cc3ccc4c(c3)OCCO4)CCO2)ccn1 (stereo not drawn)
cytotoxicity at 10 µM: 15.8%

O=C1NC(c2ccccc2)=N[C@@]12CC[C@@H]1CN(Cc3nccs3)C[C@@H]12
cytotoxicity at 10 µM: 6.37%

CSc1ccccc1C(C(=O)O)N(C)CC1CCOCC1 (stereo not drawn)
cytotoxicity at 10 µM: 4.93%

COCC(C)NC(=O)c1cc(Br)c2c(c1)OCCO2 (stereo not drawn)
cytotoxicity at 10 µM: 3.54%

CNC(=O)Cc1ccc(NC(=O)NCc2ncc(C)s2)cc1
cytotoxicity at 10 µM: 7.34%

Cn1c(C2CC2)nc2c1CCN(CCc1ccccn1)C2
cytotoxicity at 10 µM: 4.59%

Cc1cc(NC(=O)NCCc2cscn2)nn1C
cytotoxicity at 10 µM: 2.24%

CN(C)C(=O)COCC1CN(Cc2ccoc2)Cc2ncn(C)c21 (stereo not drawn)
cytotoxicity at 10 µM: 5.99%

O=C(c1cscn1)N1CCC(Cc2cnc3[nH]ccc3c2)C1 (stereo not drawn)
cytotoxicity at 10 µM: -26.5%

CS(=O)(=O)c1nnc(NC(=O)CCc2cc(F)ccc2F)[nH]1
cytotoxicity at 10 µM: -16.6%

Nc1ncc(CN2CCC(CCC(=O)NC3CC3)CC2)cn1
cytotoxicity at 10 µM: 11.7%

CC(=O)NCC(=O)N1CCC(C2CCN(Cc3ccc(Cl)cc3)C2)CC1 (stereo not drawn)
cytotoxicity at 10 µM: -9.12%

Cc1nnc(CN(Cc2ccc3c(c2)OCO3)C2CCCCC2)o1
cytotoxicity at 10 µM: -6.14%

CCN1CCCC(O)(c2nc(C)c(CCOc3ccccc3F)s2)CC1 (stereo not drawn)
cytotoxicity at 10 µM: -32.1%

OCCNc1cc(-c2ccccc2)ncn1
cytotoxicity at 10 µM: -7.94%

O[C@H]1[C@H](n2cc(-c3cncnc3)nn2)c2ccccc2C12CCNCC2
cytotoxicity at 10 µM: -1.39%

Cc1nc(NC(=O)N2CCCC(C(F)(F)F)C2)nn1C (stereo not drawn)
cytotoxicity at 10 µM: 9.56%

COc1cccc(CC(=O)N2CCc3ncnc(C)c3CC2)c1
cytotoxicity at 10 µM: -1.59%

Cc1ncsc1CN1CC[C@H]2C(=O)N(c3ccccc3)CCO[C@H]2C1
cytotoxicity at 10 µM: 1.26%

CN1CCOC(CNCc2coc(-c3ccccc3)n2)C1 (stereo not drawn)
cytotoxicity at 10 µM: -5.1%

COc1cc2c(cc1OC)C(=O)C(Sc1nnc(C)o1)C2 (stereo not drawn)
cytotoxicity at 10 µM: 0.372%

CCCn1cc(NC(=O)c2ccc(NC(=O)NC3CC3)cc2)ccc1=O
cytotoxicity at 10 µM: 1.93%

CCN1CC2(CCN(C(=O)C(C)Oc3ccc(F)cc3F)CC2)OC1=O (stereo not drawn)
cytotoxicity at 10 µM: -1.98%

Cc1csc(C(C)(C)NCCOc2ccc(CC#N)cc2)n1
cytotoxicity at 10 µM: 1.74%

O=C(NCCn1cccc1)C(c1ccccc1)N1CCCC1 (stereo not drawn)
cytotoxicity at 10 µM: -0.288%

O=C(Cc1cccc2ccccc12)N1CCC(Nc2cccnn2)CC1
cytotoxicity at 10 µM: -17.1%

c1cnnc(N2CCCC2CNc2ncnc3ccccc23)c1 (stereo not drawn)
cytotoxicity at 10 µM: 2.33%

Cc1cc(NCCO)nc(-c2ccccc2O)n1
cytotoxicity at 10 µM: 14.1%

Clc1cccc(Cl)c1CNCCOc1ccccn1
cytotoxicity at 10 µM: -13.2%

O=C(NCCCN1CCOCC1)c1cc(-c2ccccc2)[nH]n1
cytotoxicity at 10 µM: -161%

O=C(C1CCOCC1)N1CCC2(CCN(Cc3nccs3)CC2)CC1
cytotoxicity at 10 µM: -83.1%

Cc1cccc(OCCC(=O)NCC(C)(C)C(N)=O)c1
cytotoxicity at 10 µM: -6.38%

COCCc1noc(Cn2ccc3ccccc3c2=O)n1
cytotoxicity at 10 µM: 0.0869%

COCC(C)N1CCc2onc(-c3ccc(C(F)(F)F)cc3)c2C1 (stereo not drawn)
cytotoxicity at 10 µM: -6.45%

Cc1ncsc1CN(C)C(=O)C(CC(C)C)N1CCCCC1=O (stereo not drawn)
cytotoxicity at 10 µM: 3.28%

CCOCC(=O)N1Cc2nccn2CC(CN2CCCC2)C1 (stereo not drawn)
cytotoxicity at 10 µM: -76.3%

CCN(C(=O)CS(=O)(=O)Cc1cc(Cl)c2c(c1)OCCCO2)C1CC1
cytotoxicity at 10 µM: 0.787%

CN(C)Cc1ccccc1CN(C)C(=O)c1ccoc1
cytotoxicity at 10 µM: -11.8%

COc1ccc(S(=O)(=O)N2CCC[C@@H]3CN(C(=O)C4CC4)C[C@@H]32)cc1F
cytotoxicity at 10 µM: 3.75%

CCc1cnc(CN(C(C)=O)C2CCN(CCN3CCCCC3)C2)o1 (stereo not drawn)
cytotoxicity at 10 µM: -3.63%

Cc1nc(CN2CCCC(Nc3ncnc4ccsc34)C2)no1 (stereo not drawn)
cytotoxicity at 10 µM: 42.2%

CCC(=O)NCC(Cc1cccc(F)c1)n1cccc1 (stereo not drawn)
cytotoxicity at 10 µM: -0.765%

CCOC(=O)c1nc(CN2CCN(C(C)C(=O)NC3CC3)CC2)cs1 (stereo not drawn)
cytotoxicity at 10 µM: -2.52%

COc1cccc(S(=O)(=O)N2CCC(O)(CN(C)C)C2)c1 (stereo not drawn)
cytotoxicity at 10 µM: 3.85%

CN(Cc1n[nH]c(=O)n1Cc1ccccc1F)S(C)(=O)=O
cytotoxicity at 10 µM: -4.98%

COc1ccc2c(ccn2CCC(=O)Nc2n[nH]c(C(C)C)n2)c1
cytotoxicity at 10 µM: 3.3%

CN(C)CCOCc1nnc2n1CCN(Cc1ccsc1)C2
cytotoxicity at 10 µM: 3.02%

Cc1ccc(CN2C[C@H](N3CCOCC3)[C@@H]3OCCC[C@@H]32)o1
cytotoxicity at 10 µM: -125%

Cc1cccc(OC2CCN(C(=O)NCCn3ccnc3)CC2)c1C
cytotoxicity at 10 µM: 0.856%

COCC1CN(Cc2ccc(C)o2)Cc2cn(C)nc21 (stereo not drawn)
cytotoxicity at 10 µM: -9.2%

CC(C)c1nc(N2CCC(N3CCCCCC3)CC2)c2cnn(C)c2n1
cytotoxicity at 10 µM: -135%

O=C(O)c1ccc(F)c(S(=O)(=O)Nc2c(F)cccc2-n2cccn2)c1
cytotoxicity at 10 µM: -5.59%

COCC(=O)N1CCC(C(=O)N(C)CCCc2nccn2C)CC1
cytotoxicity at 10 µM: -1.81%

Cc1ccc2c(n1)N(Cc1cccnc1)CCN(C(=O)C1CC1)C2
cytotoxicity at 10 µM: -61.7%

Fc1cc(CNCCn2cccn2)ccc1-n1cncn1
cytotoxicity at 10 µM: -11.1%

Cc1nc2c(c(N3CCCOCC3)n1)CCN(c1nccs1)CC2
cytotoxicity at 10 µM: 3.08%

CC(C)(C)c1nnc(CN2CCN(C(=O)N3CCCCC3)CC2)o1
cytotoxicity at 10 µM: 2.44%

O=C(C1CC1)N1CC2(CCNCC2)C1
cytotoxicity at 10 µM: -0.832%
